The test system of assay [1] is HepG2. The experiment in a line: Antiproliferative activity against human HepG2 cells assessed as reduction in cell viability incubated for 24 hrs by MTT assay. The assay is classed as functional, cell-based. As to conditions: HepG2, 24 h. The method, boiled down:
(§1)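 Cells from ATCC grown in RPMI-1640 with 10% FBS, penicillin 100 unit/ml and streptomycin 100 μg/ml at 37 °C, 5% CO2. Seeded at 1.0 x 10^4 cells/well for 48 h, then exposed to a range of compound concentrations for 24 h. MTT (5 mg/ml) added for 4 h, formazan dissolved in DMSO, A570 read. Viability taken as % of untreated. Duplicate wells, at least three independent IC50 determinations.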
(In general: Tetrazolium assays rely on reduction of a dye to a coloured formazan, in cell work by metabolically active cells.)

For assay [2], the system named is MCF7. In words: Antiproliferative activity against human MCF7 cells assessed as reduction in cell viability incubated for 24 hrs by MTT assay. The assay is classed as functional, cell-based. As to conditions: MCF7, 24 h. The essentials: as §1
Assay [3] concerns HCT-116. The experiment in a line: Antiproliferative activity against human HCT-116 cells assessed as reduction in cell viability incubated for 24 hrs by MTT assay. The assay is classed as functional, cell-based. As to conditions: HCT-116, 24 h. The method, boiled down: as §1
Assay [4] concerns the target Vascular endothelial growth factor receptor 2 (Homo sapiens, UniProt P35968).
The subject of assay [5] is HCT-116. The experiment in a line: Potency index, ratio of IC50 of doxorubicin to IC50 of compound for antiproliferative activity against human HCT-116 cells assessed as reduction in cell viability incubated for 24 hrs by MTT assay. The assay is classed as functional.
Assay [6] relates to MCF7. The experiment in a line: Potency index, ratio of IC50 of doxorubicin to IC50 of compound for antiproliferative activity against human MCF7 cells assessed as reduction in cell viability incubated for 24 hrs by MTT assay. The assay is classed as functional.
Assay [7] has as its system HepG2. The experiment in a line: Potency index, ratio of IC50 of doxorubicin to IC50 of compound for antiproliferative activity against human HepG2 cells assessed as reduction in cell viability incubated for 24 hrs by MTT assay. The assay is classed as functional.
Assay [8] has as its system MCF7. The experiment in a line: Potency index, ratio of IC50 of sorafenib to IC50 of compound for antiproliferative activity against human MCF7 cells assessed as reduction in cell viability incubated for 24 hrs by MTT assay. It counts as functional.
Assay [9] relates to HCT-116. The experiment in a line: Potency index, ratio of IC50 of sorafenib to IC50 of compound for antiproliferative activity against human HCT-116 cells assessed as reduction in cell viability incubated for 24 hrs by MTT assay. It counts as functional.
Assay [10] has as its system HepG2. In words: Potency index, ratio of IC50 of sorafenib to IC50 of compound for antiproliferative activity against human HepG2 cells assessed as reduction in cell viability incubated for 24 hrs by MTT assay. The assay is classed as functional.

Molecules are shown by their SMILES.

Chain of Vascular endothelial growth factor receptor 2 (P35968 whole entry): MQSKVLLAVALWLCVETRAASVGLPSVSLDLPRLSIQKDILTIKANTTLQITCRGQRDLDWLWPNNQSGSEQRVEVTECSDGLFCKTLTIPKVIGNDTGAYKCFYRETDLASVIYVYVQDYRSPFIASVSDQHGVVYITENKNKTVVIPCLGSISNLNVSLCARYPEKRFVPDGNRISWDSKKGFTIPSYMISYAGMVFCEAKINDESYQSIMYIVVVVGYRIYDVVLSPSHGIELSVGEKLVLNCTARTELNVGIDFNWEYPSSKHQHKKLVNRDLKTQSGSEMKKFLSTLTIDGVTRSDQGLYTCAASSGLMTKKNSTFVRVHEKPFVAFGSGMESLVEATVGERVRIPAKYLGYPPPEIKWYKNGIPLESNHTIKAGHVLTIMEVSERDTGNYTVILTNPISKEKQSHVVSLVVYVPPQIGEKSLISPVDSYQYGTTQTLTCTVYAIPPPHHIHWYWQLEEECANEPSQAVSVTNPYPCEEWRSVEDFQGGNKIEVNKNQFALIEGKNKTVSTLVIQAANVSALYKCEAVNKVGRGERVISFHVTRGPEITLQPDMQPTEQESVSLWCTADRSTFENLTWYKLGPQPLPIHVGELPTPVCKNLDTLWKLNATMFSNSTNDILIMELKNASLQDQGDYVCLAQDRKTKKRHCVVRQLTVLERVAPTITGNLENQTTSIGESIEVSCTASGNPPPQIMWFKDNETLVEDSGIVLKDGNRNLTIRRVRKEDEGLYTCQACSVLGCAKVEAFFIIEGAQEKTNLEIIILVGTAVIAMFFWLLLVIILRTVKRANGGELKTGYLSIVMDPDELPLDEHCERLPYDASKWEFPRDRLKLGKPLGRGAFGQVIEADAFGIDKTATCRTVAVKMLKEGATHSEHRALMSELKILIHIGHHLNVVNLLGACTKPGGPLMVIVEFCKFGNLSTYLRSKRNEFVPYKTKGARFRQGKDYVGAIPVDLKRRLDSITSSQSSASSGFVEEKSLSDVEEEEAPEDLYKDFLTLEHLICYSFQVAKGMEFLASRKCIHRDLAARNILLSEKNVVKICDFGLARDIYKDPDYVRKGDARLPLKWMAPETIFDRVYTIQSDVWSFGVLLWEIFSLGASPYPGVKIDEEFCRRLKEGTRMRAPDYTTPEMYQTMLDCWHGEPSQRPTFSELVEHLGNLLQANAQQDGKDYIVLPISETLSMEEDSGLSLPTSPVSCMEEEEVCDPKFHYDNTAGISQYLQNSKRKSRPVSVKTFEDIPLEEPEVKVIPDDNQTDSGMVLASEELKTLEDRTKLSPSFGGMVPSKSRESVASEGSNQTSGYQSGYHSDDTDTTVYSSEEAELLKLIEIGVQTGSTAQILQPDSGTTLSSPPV

Broadly, the IC50 is the point on the concentration scale where inhibition reaches its midpoint. Turning to `Cc1ccc(-n2c(SCC(=O)Nc3ccc(C(=O)NC4CCCCC4)cc3)nc3ccccc3c2=O)cc1`, the IC50 is 16.5 µM with HepG2 [1], 24.9 µM in the assay with MCF7 [2] and 14.1 µM in the assay on HCT-116 [3].

Regarding `C/C(=N\NC(=O)c1ccccc1)c1ccc(NC(=O)CSc2nc3ccccc3c(=O)n2-c2ccc(C)cc2)cc1`, the IC50 is 30.5 µM with HepG2 [1], 35.9 µM in the assay with MCF7 [2] and 29 µM in the assay on HCT-116 [3].

`Cc1ccc(-n2c(SCC(=O)Nc3ccc(C(=O)NNC(=O)c4ccccc4O)cc3)nc3ccccc3c2=O)cc1`: the IC50 was 11.7 µM in the assay on HepG2 [1], 14.4 µM in the assay on MCF7 [2], 10.8 µM in the assay on HCT-116 [3] and 1.07 µM in assay [4].

`Cc1ccc(-n2c(SCC(=O)Nc3ccc(C(=O)NCc4ccccc4)cc3)nc3ccccc3c2=O)cc1`: the IC50 in the assay on HepG2 [1] is 17.4 µM; in the assay with MCF7 [2], 18.3 µM; with HCT-116 [3], 13.4 µM; in assay [4] it was 1.4 µM.

Regarding `Cc1ccc(-n2c(SCC(=O)Nc3ccc(C(=O)NNc4ccccc4)cc3)nc3ccccc3c2=O)cc1`, the IC50 with HepG2 [1] was 12.1 µM; in the assay with MCF7 [2], 16.1 µM; in the assay on HCT-116 [3], 9.4 µM; in assay [4] it was 1.21 µM.

Consider `CC(=O)c1ccc(NC(=O)CSc2nc3ccccc3c(=O)n2-c2ccc(C)cc2)cc1`, for which the IC50 in the assay on HepG2 [1] is 12.3 µM; in the assay on MCF7 [2] it was 13.5 µM; with HCT-116 [3], 8.27 µM; in assay [4] it was 1.78 µM.

Turning to `Cc1ccc(-n2c(SCC(=O)Nc3ccc(C(=O)Nc4ccccc4)cc3)nc3ccccc3c2=O)cc1`, the IC50 in the assay on HepG2 [1] is 21.8 µM; in the assay with MCF7 [2], 26.9 µM; with HCT-116 [3], 16.6 µM; in assay [4], 1.37 µM.

Consider `C/C(=N\NC(=O)c1ccccc1Cl)c1ccc(NC(=O)CSc2nc3ccccc3c(=O)n2-c2ccc(C)cc2)cc1`, for which the IC50 in the assay on HepG2 [1] turned out to be 22.6 µM; with MCF7 [2], 23 µM; in the assay with HCT-116 [3] it was 17.1 µM.

With `CCOC(=O)c1ccc(NC(=O)c2ccc(NC(=O)CSc3nc4ccccc4c(=O)n3-c3ccc(C)cc3)cc2)cc1`, the IC50 in the assay with HepG2 [1] was 21.5 µM; in the assay with MCF7 [2] it was 23.7 µM; in the assay on HCT-116 [3], 17 µM.

Take `Cc1ccc(-n2c(SCC(=O)Nc3ccc(C(=O)Nc4ccc(Cl)cc4)cc3)nc3ccccc3c2=O)cc1`: the IC50 was 4.12 µM in the assay with HepG2 [1], 5.99 µM with MCF7 [2], 3.67 µM in the assay on HCT-116 [3] and 0.685 µM in assay [4].

Turning to `Cc1ccc(NC(=O)c2ccc(NC(=O)CSc3nc4ccccc4c(=O)n3-c3ccc(C)cc3)cc2)cc1`, the results for the IC50 with HepG2 [1], in the assay on MCF7 [2] and in the assay with HCT-116 [3] were 19 µM, 28.4 µM and 17.4 µM, respectively.

Turning to `C/C(=N\NC(=O)c1cccc(Cl)c1)c1ccc(NC(=O)CSc2nc3ccccc3c(=O)n2-c2ccc(C)cc2)cc1`, the IC50 in the assay with HepG2 [1] was found to be 33.8 µM; in the assay with MCF7 [2], 40.9 µM; in the assay on HCT-116 [3], 30.4 µM.

With `C/C(=N\NC(=O)c1ccccc1O)c1ccc(NC(=O)CSc2nc3ccccc3c(=O)n2-c2ccc(C)cc2)cc1`, the IC50 in the assay on HepG2 [1] is 11.9 µM; with MCF7 [2], 15.4 µM; in the assay on HCT-116 [3], 12.4 µM; in assay [4], 1.06 µM.

Consider `C/C(=N\NC(=O)c1cc([N+](=O)[O-])ccc1Cl)c1ccc(NC(=O)CSc2nc3ccccc3c(=O)n2-c2ccc(C)cc2)cc1`, for which the IC50 in the assay with HepG2 [1] is 1.88 µM; in the assay on MCF7 [2], 3.91 µM; with HCT-116 [3] it was 1.68 µM; in [4], 0.452 µM. Also, the Ratio IC50 is 5.73 in the assay with HCT-116 [5]; 1.96 in the assay on MCF7 [6]; 4.39 in the assay on HepG2 [7]; 1.84 with MCF7 [8]; 5.59 in the assay with HCT-116 [9]; 3.88 in the assay with HepG2 [10].

Regarding `CC(=O)NS(=O)(=O)c1ccc(NC(=O)CSc2nc3ccccc3c(=O)n2-c2ccc(C)cc2)cc1`, the half-maximal inhibitory concentration (IC50) in the assay with HepG2 [1] was 4.19 µM; in the assay with MCF7 [2] it was 6.79 µM; in the assay with HCT-116 [3], 6.14 µM; in assay [4] it was 0.721 µM.

With `Cc1ccc(-n2c(SCC(=O)Nc3ccc(S(=O)(=O)Nc4nc(C)cc(C)n4)cc3)nc3ccccc3c2=O)cc1`, the IC50 is 6.76 µM in the assay with HepG2 [1], 7.1 µM in the assay on MCF7 [2], 5.24 µM in the assay with HCT-116 [3] and 0.707 µM in assay [4].

For `C/C(=N\NC(N)=S)c1ccc(NC(=O)CSc2nc3ccccc3c(=O)n2-c2ccc(C)cc2)cc1`, the IC50 was 8.38 µM in the assay on HepG2 [1], 9.89 µM with MCF7 [2], 8.32 µM in the assay with HCT-116 [3] and 1 µM in assay [4].

With `Cc1ccc(-n2c(SCC(=O)Nc3ccc(S(=O)(=O)Nc4ccccn4)cc3)nc3ccccc3c2=O)cc1`, the IC50 in the assay with HepG2 [1] amounted to 30 µM; in the assay on MCF7 [2], 30.6 µM; in the assay with HCT-116 [3], 24.1 µM.

`C/C(=N\NC(=O)c1ccc(Cl)cc1)c1ccc(NC(=O)CSc2nc3ccccc3c(=O)n2-c2ccc(C)cc2)cc1`: the IC50 with HepG2 [1] is 41.6 µM; in the assay with MCF7 [2] it was 44 µM; in the assay with HCT-116 [3] it was 37.1 µM.

For `COc1cccc2c1C(=O)c1c(O)c3c(c(O)c1C2=O)C[C@@](O)(C(=O)CO)C[C@@H]3O[C@H]1C[C@H](N)[C@H](O)[C@H](C)O1` [DOXORUBICIN], in the assay on HCT-116 [3], the IC50 was found to be 9.63 µM.

With `CNC(=O)c1cc(Oc2ccc(NC(=O)Nc3ccc(Cl)c(C(F)(F)F)c3)cc2)ccn1` [SORAFENIB], the IC50 in the assay on HepG2 [1] is 7.31 µM; with MCF7 [2], 7.21 µM; in the assay with HCT-116 [3] it was 9.4 µM.

These data come from ChEMBL document CHEMBL4673301, “Design, synthesis, and anti-proliferative evaluation of new quinazolin-4(3H)-ones as potential VEGFR-2 inhibitors” (Bioorg Med Chem, 2021).
